Key:
[1] = molecular target: Acetylcholine receptor; alpha1/beta1/delta/gamma (Homo sapiens, UniProt P02708+P07510+P11230+Q07001); test: Binding affinity to human muscle nAChR alpha1beta1gammadelta expressed in human TE-671 cells; assay type: cell-based
Procedure, shortened: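 Binding carried out in TE-671 cells as the muscle-type receptor source. Affinity reported as Ki, given as the mean.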

[2] = molecular target: T1, Neuronal acetylcholine receptor; alpha3/beta4 (Homo sapiens, UniProt P30926+P32297); test: Binding affinity to human ganglionic nAChR alpha3beta4 expressed in human SHSY-5Y cells; assay type: cell-based, SH-SY5Y
Procedure, shortened: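 Binding measured on the α3β4 subtype endogenous to human SHSY-5Y clonal cells. Affinity reported as Ki, given as the mean.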

[3] = molecular target: T1, Neuronal acetylcholine receptor; alpha3/beta4; test: Agonist activity at human ganglionic nAChR alpha3beta4 expressed in human SHSY-5Y cells assessed as calcium flux by fluorescence analysis relative to nicotine; conditions: SH-SY5Y
[4] = molecular target: T2, Neuronal acetylcholine receptor; alpha4/beta2 (Homo sapiens, UniProt P17787+P43681); test: Displacement of [3H]-epibatidine from human nAChR alpha4beta2 expressed in human SH-EP1 cells; assay type: cell-based
Procedure, shortened: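 Radioligand binding using [3H]-epibatidine on human α4β2 nAChR expressed in SH-EP1 cells. Affinity reported as Ki, given as the mean.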

[5] = molecular target: T1, Neuronal acetylcholine receptor; alpha3/beta4; test: Agonist activity at human ganglionic nAChR alpha3beta4 expressed in human SHSY-5Y cells assessed as calcium flux by fluorescence analysis
[6] = molecular target: Neuronal acetylcholine receptor; alpha4/beta2 (Rattus norvegicus, UniProt P09483+P12390); test: Displacement of [3H]-nicotine from rat nAChR alpha4beta2 in rat cortex
[7] = molecular target: Neuronal acetylcholine receptor subunit alpha-7 (Homo sapiens, UniProt P36544); test: Binding affinity to human nAChR alpha7 expressed in HEK cells coexpressing RIC3; assay type: cell-based, HEK293
Procedure, shortened: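 Binding measured at human α7 nAChR in HEK cells coexpressing RIC3. Affinity reported as Ki, given as the mean.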

[8] = molecular target: T2, Neuronal acetylcholine receptor; alpha4/beta2; test: Antagonist activity at human nAChR alpha4beta2 expressed in human SH-EP1 cells assessed as calcium flux by fluorescence analysis relative to nicotine; assay type: functional, cell-based

Sequence of Neuronal acetylcholine receptor subunit alpha-7 (P36544 whole entry): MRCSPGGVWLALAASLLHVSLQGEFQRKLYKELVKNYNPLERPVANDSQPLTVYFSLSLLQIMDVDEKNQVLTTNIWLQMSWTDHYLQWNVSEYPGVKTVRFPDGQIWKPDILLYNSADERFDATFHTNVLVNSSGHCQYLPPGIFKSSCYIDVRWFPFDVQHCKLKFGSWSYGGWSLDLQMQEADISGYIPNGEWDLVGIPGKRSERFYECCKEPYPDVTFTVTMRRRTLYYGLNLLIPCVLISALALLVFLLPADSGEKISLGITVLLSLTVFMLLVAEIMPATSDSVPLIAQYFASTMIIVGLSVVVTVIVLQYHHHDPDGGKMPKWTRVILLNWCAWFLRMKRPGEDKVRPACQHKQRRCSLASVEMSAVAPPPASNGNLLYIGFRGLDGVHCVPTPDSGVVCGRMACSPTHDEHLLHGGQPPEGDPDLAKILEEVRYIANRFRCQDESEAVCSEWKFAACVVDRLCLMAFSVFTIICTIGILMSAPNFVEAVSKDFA
T1 sequence (P30926 whole entry): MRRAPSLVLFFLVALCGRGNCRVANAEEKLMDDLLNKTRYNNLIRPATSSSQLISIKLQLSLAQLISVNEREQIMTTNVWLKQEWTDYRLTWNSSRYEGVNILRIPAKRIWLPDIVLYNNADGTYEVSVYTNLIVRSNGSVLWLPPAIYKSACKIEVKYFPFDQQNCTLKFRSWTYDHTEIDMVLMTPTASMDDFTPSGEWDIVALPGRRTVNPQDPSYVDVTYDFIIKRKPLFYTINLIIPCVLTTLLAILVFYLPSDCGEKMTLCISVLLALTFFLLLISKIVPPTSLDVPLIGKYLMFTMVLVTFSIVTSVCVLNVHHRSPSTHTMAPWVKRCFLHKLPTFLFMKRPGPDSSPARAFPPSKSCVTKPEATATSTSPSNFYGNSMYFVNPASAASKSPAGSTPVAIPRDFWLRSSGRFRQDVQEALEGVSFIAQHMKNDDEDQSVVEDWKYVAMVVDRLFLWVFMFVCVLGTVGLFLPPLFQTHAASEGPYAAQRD
T1 sequence (P32297 whole entry): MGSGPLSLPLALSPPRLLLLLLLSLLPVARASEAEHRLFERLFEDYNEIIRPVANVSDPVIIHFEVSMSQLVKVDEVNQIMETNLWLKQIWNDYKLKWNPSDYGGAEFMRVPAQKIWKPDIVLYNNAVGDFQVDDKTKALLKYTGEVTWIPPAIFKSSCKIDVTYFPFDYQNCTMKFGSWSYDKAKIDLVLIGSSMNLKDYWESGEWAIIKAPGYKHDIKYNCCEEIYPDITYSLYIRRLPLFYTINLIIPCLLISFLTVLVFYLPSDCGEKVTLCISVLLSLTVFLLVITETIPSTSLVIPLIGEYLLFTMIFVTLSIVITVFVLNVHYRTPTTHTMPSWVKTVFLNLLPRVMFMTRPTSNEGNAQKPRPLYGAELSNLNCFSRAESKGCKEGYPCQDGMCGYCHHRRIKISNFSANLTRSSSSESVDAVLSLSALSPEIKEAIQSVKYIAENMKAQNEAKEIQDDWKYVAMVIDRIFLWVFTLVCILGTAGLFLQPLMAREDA
T2 sequence (P17787 whole entry): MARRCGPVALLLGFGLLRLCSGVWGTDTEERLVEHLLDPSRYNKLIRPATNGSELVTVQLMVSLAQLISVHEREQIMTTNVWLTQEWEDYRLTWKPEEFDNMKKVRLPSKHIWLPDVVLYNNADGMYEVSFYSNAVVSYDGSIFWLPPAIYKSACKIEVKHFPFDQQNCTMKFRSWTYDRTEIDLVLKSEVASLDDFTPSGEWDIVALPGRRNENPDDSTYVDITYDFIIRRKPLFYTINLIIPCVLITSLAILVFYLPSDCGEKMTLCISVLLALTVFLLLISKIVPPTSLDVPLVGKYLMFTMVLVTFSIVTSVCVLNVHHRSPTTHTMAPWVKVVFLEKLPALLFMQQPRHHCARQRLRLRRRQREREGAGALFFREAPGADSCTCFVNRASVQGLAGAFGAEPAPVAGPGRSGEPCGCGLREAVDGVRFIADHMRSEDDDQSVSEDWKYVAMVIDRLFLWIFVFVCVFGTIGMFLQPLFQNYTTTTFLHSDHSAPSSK
T2 sequence (P43681 whole entry): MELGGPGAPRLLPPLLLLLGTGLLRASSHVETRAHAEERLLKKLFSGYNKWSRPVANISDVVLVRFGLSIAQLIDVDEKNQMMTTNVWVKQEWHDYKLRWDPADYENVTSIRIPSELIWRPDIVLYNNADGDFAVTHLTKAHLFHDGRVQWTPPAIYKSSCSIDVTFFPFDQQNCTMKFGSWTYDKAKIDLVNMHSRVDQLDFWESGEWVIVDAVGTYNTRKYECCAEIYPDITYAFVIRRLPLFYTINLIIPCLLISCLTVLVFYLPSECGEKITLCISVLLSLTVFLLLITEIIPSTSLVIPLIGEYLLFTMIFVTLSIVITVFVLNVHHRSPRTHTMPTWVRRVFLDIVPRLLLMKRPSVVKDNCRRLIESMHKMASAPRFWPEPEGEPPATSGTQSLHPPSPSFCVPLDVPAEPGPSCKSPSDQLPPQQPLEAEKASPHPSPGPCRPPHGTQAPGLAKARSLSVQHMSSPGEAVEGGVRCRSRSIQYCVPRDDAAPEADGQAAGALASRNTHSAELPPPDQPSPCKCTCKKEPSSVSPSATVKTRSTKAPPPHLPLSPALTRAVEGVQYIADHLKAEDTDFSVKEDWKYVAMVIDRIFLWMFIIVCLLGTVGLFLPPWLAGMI
Sequence of Neuronal acetylcholine receptor; alpha4/beta2 (Rattus norvegicus, UniProt P09483+P12390) (P09483 whole entry): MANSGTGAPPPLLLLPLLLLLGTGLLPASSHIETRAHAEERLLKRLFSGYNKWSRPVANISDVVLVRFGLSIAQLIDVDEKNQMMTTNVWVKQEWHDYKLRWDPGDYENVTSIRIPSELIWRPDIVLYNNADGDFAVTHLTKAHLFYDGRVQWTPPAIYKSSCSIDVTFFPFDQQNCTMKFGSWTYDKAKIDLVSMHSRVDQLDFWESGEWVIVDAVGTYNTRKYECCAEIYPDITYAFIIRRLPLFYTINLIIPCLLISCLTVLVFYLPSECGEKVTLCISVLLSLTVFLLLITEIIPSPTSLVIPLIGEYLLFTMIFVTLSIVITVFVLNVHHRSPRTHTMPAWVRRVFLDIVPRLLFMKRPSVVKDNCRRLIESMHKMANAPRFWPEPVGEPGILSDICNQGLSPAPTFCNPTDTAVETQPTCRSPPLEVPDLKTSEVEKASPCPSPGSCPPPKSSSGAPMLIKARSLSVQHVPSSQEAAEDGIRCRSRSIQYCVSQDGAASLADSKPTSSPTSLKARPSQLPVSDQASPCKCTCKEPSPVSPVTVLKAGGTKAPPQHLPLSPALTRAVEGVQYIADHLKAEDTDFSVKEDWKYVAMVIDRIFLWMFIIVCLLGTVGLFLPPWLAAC
Sequence of Neuronal acetylcholine receptor; alpha4/beta2 (Rattus norvegicus, UniProt P09483+P12390) (P12390 whole entry): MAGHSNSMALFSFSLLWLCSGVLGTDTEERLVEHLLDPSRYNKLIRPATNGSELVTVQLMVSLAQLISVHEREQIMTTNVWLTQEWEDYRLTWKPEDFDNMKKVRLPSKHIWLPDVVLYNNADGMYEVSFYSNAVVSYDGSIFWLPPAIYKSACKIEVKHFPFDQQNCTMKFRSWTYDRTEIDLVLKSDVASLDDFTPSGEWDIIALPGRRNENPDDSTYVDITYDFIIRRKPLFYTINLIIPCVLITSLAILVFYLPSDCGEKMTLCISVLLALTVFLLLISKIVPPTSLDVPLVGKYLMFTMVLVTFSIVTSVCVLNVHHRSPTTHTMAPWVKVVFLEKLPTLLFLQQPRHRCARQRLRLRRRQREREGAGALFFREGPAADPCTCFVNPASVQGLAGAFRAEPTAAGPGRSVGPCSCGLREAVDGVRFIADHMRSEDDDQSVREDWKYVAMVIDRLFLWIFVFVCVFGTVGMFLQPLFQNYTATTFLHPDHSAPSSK

SMILES | Ki [1] | Ki [2] | Emax [3] | Ki [4] | EC50 [5] | Ki [6] | Ki [7] | Emax [8]
c1cncc(N2CCC3(CCCN3)C2)c1 (stereo unspecified) [TC-2216] | 5700 nM | 1200 nM | 9.6% | 29 nM | 55000 nM | 75 nM | 6900 nM | 
c1cncc(N2CCC3(CC4CCN3C4)C2)c1 (stereo unspecified) | 9900 nM | 2400 nM | 3.1% | 29 nM | 31000 nM | 40 nM | 7900 nM | 92%
c1cncc(N2CCC3(C2)C2CCN3CC2)c1 (stereo unspecified) | 580 nM | 560 nM | 29% | 10 nM | 2600 nM | 34 nM | 7600 nM | 92%
c1cncc(N2CCC3(CC4CCN3CC4)C2)c1 (stereo unspecified) | 11000 nM | 1100 nM | 4.2% | 32 nM | 6900 nM | 5.7 nM | 8000 nM | 92%

From ChEMBL document CHEMBL2057085, “Diazaspirocyclic compounds as selective ligands for the α4β2 nicotinic acetylcholine receptor” (Bioorg Med Chem Lett, 2012)
